Legend:
[1] = target: T1, Vascular endothelial growth factor receptor 2 (Homo sapiens, UniProt P35968); assay: Inhibition of KDR phosphorylation; type: functional
[2] = Half life in Sprague-Dawley rat at 1 mg/kg, iv or 10 mg/kg po; type: ADME, organism-based; conditions: in vivo
Procedure, shortened: (§1)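 Male Sprague-Dawley rats were dosed either into the femoral vein at 1 mg/kg in DMSO (n = 3) or by oral gavage at 10 mg/kg as an Ora-Plus suspension, pH 2.0-2.2 with methanesulfonic acid (n = 2). Serial jugular-vein blood was taken into heparinized tubes over 12-24 h. Parameters were derived by noncompartmental analysis.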

[3] = Volume of distribution at steady state in Sprague-Dawley rat at 1 mg/kg, iv; type: ADME, organism-based; design: dose 1 mg/kg, route intravenous; conditions: in vivo, read-out: Vdss
Procedure, shortened: (§2)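 Male Sprague-Dawley rats, n = 3, given 1 mg/kg as a DMSO solution into the femoral vein. Serial jugular-vein blood samples were taken into heparinized tubes over 12-24 h. Parameters were derived by noncompartmental analysis.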

[4] = Oral bioavailability in Sprague-Dawley rat at 3 mg/kg, po; type: ADME, organism-based; conditions: in vivo
Procedure, shortened: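 Male Sprague-Dawley rats given 3 mg/kg by oral gavage as an Ora-Plus suspension adjusted to pH 2.0-2.2 with methanesulfonic acid. Serial jugular-vein blood was taken into heparinized tubes over 12-24 h. Noncompartmental analysis.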

[5] = Clearance in Sprague-Dawley rat at 1 mg/kg, iv; type: ADME, organism-based; design: dose 1 mg/kg, route intravenous; conditions: in vivo; procedure, shortened: as §2
[6] = target: T1, Vascular endothelial growth factor receptor 2; assay: Selectivity for VEGF-stimulated HUVEC cell proliferation over FGF-induced HUVEC cell proliferation; type: functional, cell-based
Procedure, shortened: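 HUVECs seeded at 3000/well in DMEM with 10% FBS, 22 h, then preincubated 2 h with compound serial dilutions. Stimulated with 50 ng/mL VEGF or 20 ng/mL bFGF for 72 h at 37 °C, 5% CO₂. Cells washed, frozen, then quantified with CyQuant dye. IC50s from four-parameter logistic fit; ratio of FGF over VEGF IC50.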

[7] = Oral bioavailability in Sprague-Dawley rat at 10 mg/kg, po; type: ADME, organism-based; conditions: in vivo; procedure, shortened: as §1

T1 sequence (P35968 whole entry): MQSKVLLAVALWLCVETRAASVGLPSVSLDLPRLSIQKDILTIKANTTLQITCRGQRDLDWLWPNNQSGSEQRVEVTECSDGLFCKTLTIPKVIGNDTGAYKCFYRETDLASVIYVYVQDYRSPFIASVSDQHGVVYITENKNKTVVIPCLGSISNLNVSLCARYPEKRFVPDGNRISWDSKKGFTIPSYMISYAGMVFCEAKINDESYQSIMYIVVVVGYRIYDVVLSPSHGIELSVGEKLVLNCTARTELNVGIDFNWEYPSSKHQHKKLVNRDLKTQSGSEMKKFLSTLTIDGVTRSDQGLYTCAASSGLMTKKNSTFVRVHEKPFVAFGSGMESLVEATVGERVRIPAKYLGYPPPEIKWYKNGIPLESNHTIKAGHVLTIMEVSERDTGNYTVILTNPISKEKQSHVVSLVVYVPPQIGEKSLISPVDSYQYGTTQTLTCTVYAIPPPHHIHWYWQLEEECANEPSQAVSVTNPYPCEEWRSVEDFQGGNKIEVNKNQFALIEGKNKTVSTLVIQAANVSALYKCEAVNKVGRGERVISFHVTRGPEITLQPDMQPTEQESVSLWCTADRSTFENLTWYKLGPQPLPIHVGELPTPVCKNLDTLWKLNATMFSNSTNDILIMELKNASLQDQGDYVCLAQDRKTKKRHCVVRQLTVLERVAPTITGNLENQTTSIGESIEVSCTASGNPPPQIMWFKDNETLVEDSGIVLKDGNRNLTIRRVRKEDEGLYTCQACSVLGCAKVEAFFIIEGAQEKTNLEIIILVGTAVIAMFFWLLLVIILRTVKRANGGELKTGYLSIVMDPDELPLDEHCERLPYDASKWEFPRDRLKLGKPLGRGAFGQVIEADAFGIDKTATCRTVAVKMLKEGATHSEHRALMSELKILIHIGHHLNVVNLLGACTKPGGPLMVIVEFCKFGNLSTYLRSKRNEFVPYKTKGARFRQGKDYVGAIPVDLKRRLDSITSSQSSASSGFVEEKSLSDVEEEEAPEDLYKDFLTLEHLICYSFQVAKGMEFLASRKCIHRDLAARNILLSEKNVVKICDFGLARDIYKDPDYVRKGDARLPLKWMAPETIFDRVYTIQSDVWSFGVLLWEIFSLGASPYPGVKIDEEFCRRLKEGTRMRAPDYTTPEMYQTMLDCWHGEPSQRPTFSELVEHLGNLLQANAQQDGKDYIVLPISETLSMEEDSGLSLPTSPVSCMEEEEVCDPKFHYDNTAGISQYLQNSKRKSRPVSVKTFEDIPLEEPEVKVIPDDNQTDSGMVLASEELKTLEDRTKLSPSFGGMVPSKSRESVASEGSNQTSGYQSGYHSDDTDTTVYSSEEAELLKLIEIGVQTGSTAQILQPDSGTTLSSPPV

| SMILES | Ki [1] [nM] | also measured |
| --- | --- | --- |
| CNC(=O)c1cc(Oc2ccc3oc(Nc4ccc(Cl)c(CN5CCN(C)CC5)c4)nc3c2)ccn1 | 4 |  |
| CNc1nccc(Oc2ccc3[nH]c(Nc4ccc(Cl)c(CN5CCN(C)CC5)c4)nc3c2)n1 | 40 |  |
| CNC(=O)c1cc(Oc2cc(Cl)c3oc(Nc4ccc(Cl)c(CN5CCN(C)CC5)c4)nc3c2)ccn1 | 10 |  |
| COc1cc2ncnc(Oc3ccc4[nH]c(Nc5ccc(Cl)cc5)nc4c3)c2cc1OC | 8 |  |
| FC(F)(F)c1cc(Nc2nc3ccc(Oc4ccnc5[nH]ccc45)cc3[nH]2)ccc1Cl | 48 |  |
| CN1CCN(Cc2cc(Nc3nc4ccc(Oc5ncnc6[nH]ccc56)cc4[nH]3)ccc2Cl)CC1 | 17 |  |
| CNC(=O)c1cc(Oc2ccc3oc(Nc4ccc(Cl)cc4)nc3c2)ccn1 | 12 |  |
| CNC(=O)c1cc(Oc2ccc3[nH]c(Nc4cc(OCCN5CCCC5)cc(C(F)(F)F)c4)nc3c2)ccn1 | 287 |  |
| CNC(=O)c1cc(Oc2ccc3c(c2)nc(Nc2ccc(Cl)c(CN4CCN(C)CC4)c2)n3C)ccn1 | 10 |  |
| CNc1cc(Oc2ccc3oc(Nc4ccc(Cl)c(CN5CCN(C)CC5)c4)nc3c2)ncn1 | 20 |  |
| CNC(=O)c1cc(Oc2ccc3[nH]c(Nc4ccc(C(F)(F)C(F)(F)F)c(OC[C@H]5CCCN5C)c4)nc3c2)ccn1 | 9 |  |
| CNc1nccc(Oc2ccc3oc(Nc4ccc(Cl)c(CN5CCN(C)CC5)c4)nc3c2)n1 | 25 |  |
| CNC(=O)c1cc(Oc2ccc3oc(Nc4ccc(Cl)c(OC[C@@H]5CCCN5C)c4)nc3c2)ccn1 |  | half-life [2]: 1.8 h; Vd [3]: 8.4 L/kg; bioavailability [4]: 40%; clearance [5]: 56.7 mL/min/kg |
| CCN(CC)CCOc1cc(Nc2nc3cc(Oc4ccnc(C(=O)NC)c4)ccc3o2)ccc1Cl | 5 |  |
| CNC(=O)c1cc(Oc2ccc3oc(Nc4ccc(Cl)c(OCCN(C)C)c4)nc3c2)ccn1 | 4 |  |
| CSc1nccc(Oc2ccc3[nH]c(Nc4ccc(Cl)c(CN5CCN(C)CC5)c4)nc3c2)n1 | 128 |  |
| FC(F)(F)c1cc(Nc2nc3cc(Oc4ccncc4)ccc3[nH]2)ccc1Cl | 160 |  |
| CNC(=O)c1cc(Oc2ccc3oc(Nc4ccc(Cl)c(CN5CCOCC5)c4)nc3c2)ccn1 | 4 |  |

Further lines, with some results ahead:

| Ki [1] [nM] | SMILES | also measured |
| --- | --- | --- |
| 3 | CN1CCC[C@H]1COc1cc(Nc2nc3cc(Oc4ccnc(C(N)=O)c4)ccc3o2)ccc1Cl |  |
| 2 | CN1CCN(Cc2cc(Nc3nc4cc(Oc5ccnc6ccccc56)cc(Cl)c4o3)ccc2Cl)CC1 |  |
| 0.5 | COc1cc2nccc(Oc3ccc4oc(Nc5ccc(Cl)c(OC[C@@H]6CCCN6C)c5)nc4c3)c2cc1OC |  |
| 3 | CNC(=O)c1cc(Oc2cc(F)c3oc(Nc4ccc(Cl)c(OC[C@@H]5CCCN5C)c4)nc3c2)ccn1 |  |
| 3.6 | CN1CCN(Cc2cc(Nc3nc4cc(Oc5ccnc6ccccc56)ccc4o3)ccc2Cl)CC1 |  |
| 2 | CN1CCN(Cc2cc(Nc3nc4cc(Oc5ccnc6ccccc56)ccc4[nH]3)ccc2Cl)CC1 |  |
| 2 | CNC(=O)c1cc(Oc2ccc3[nH]c(Nc4ccc(C(F)(F)F)c(OC[C@H]5CCCN5C)c4)nc3c2)ccn1 |  |
| 3 | CNC(=O)c1cc(Oc2ccc3oc(Nc4ccc(Cl)c(OCC5CCNCC5)c4)nc3c2)ccn1 |  |
| 3 | CN1CCN(Cc2cc(Nc3nc4ccc(Oc5ccnc6[nH]ccc56)cc4[nH]3)ccc2Cl)CC1 |  |
| 3.9 | CNC(=O)c1cc(Oc2ccc3[nH]c(Nc4ccc(Cl)c(CN5CCN(C)CC5)c4)nc3c2)ccn1 |  |
| 0.2 | COc1cc2nccc(Oc3ccc4[nH]c(Nc5ccc(Cl)c(CN6CCN(C)CC6)c5)nc4c3)c2cc1OC |  |
| 0.5 | COc1cc2nccc(Oc3ccc4oc(Nc5ccc(Cl)c(CN6CCN(C)CC6)c5)nc4c3)c2cc1OC | half-life [2]: 5.53 h; Vd [3]: 12.1 L/kg; clearance [5]: 27.2 mL/min/kg; Ratio IC50 [6]: 10; bioavailability [7]: 67% |
| 0.5 | COc1cc2ncnc(Oc3ccc4oc(Nc5ccc(Cl)c(OC[C@@H]6CCCN6C)c5)nc4c3)c2cc1OC | half-life [2]: 6.14 h; Vd [3]: 6.88 L/kg; clearance [5]: 14.8 mL/min/kg; Ratio IC50 [6]: 10; bioavailability [7]: 60% |
| 3 | CNC(=O)c1cc(Oc2ccc3[nH]c(Nc4ccc(C(F)(F)F)c(OCCN(C)C)c4)nc3c2)ccn1 |  |
| 1 | CN1CCC[C@@H]1COc1cc(Nc2nc3cc(Oc4ccnc5ccccc45)ccc3[nH]2)ccc1C(F)(F)F | half-life [2]: 4.8 h; Vd [3]: 5.8 L/kg; clearance [5]: 16.7 mL/min/kg; bioavailability [7]: 24% |
| 2 | CN1CCN(Cc2cc(Nc3nc4cc(Oc5ccnc6[nH]ccc56)ccc4o3)ccc2Cl)CC1 |  |
| 1.6 | CN1CCCC1COc1cc(Nc2nc3cc(Oc4ccnc5[nH]ccc45)ccc3o2)ccc1Cl (single isomer, unassigned) | half-life [2]: 2.87 h; Vd [3]: 5.02 L/kg; clearance [5]: 20.7 mL/min/kg; bioavailability [7]: 17% |

Source: ChEMBL document CHEMBL1148766, “Design, synthesis, and evaluation of orally active benzimidazoles and benzoxazoles as vascular endothelial growth factor-2 receptor tyrosine kinase inhibitors” (J Med Chem, 2007)
